From ChEMBL document CHEMBL4184285, “Antibacterial activities of mono-, di- and tri-substituted triphenylamine-based phosphonium ionic liquids” (Bioorg Med Chem Lett, 2018)

Legend:
Staphylococcus aureus [1] = experiment: Antibacterial activity against Staphylococcus aureus SA1199B over-expressing NorA after 18 to 24 hrs by broth dilution method; assay type: functional
Acinetobacter baumannii = experiment: Antibacterial activity against Acinetobacter baumannii ATCC 19606 after 18 to 24 hrs by broth dilution method; assay type: functional; conditions: ATCC 19606 = CIP 70.34 = JCM 6841
Klebsiella aerogenes = experiment: Antibacterial activity against Enterobacter aerogenes ATCC 13048 after 18 to 24 hrs by broth dilution method; assay type: functional
Klebsiella pneumoniae = experiment: Antibacterial activity against Klebsiella pneumoniae CIP82.91 after 18 to 24 hrs by broth dilution method; assay type: functional
Staphylococcus aureus [2] = experiment: Antibacterial activity against Staphylococcus aureus SA1199 after 18 to 24 hrs by broth dilution method; assay type: functional
Escherichia coli = experiment: Antibacterial activity against Escherichia coli CIP54.8 after 18 to 24 hrs by broth dilution method; assay type: functional
Staphylococcus aureus [3] = experiment: Antibacterial activity against Staphylococcus aureus CIP 7625 after 18 to 24 hrs by broth dilution method; assay type: functional
Enterococcus faecium = experiment: Antibacterial activity against Enterococcus faecium DSMZ 20477 after 18 to 24 hrs by broth dilution method; assay type: functional
Pseudomonas aeruginosa = experiment: Antibacterial activity against Pseudomonas aeruginosa CIP100720 after 18 to 24 hrs by broth dilution method; assay type: functional
HepG2 = experiment: Cytotoxicity against human HepG2 cells assessed as reduction in cell viability after 24 hrs by WST1 assay; assay type: cell-based; conditions: hepg2, 24 h
Outline: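 Human hepatocyte HepG2 cultures were exposed to test material. IC50 was taken as the concentration giving a 50% decrease in cell respiration relative to the untreated control culture.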

| SMILES | MIC (Staphylococcus aureus [1]) [µg/mL] | MIC (Acinetobacter baumannii) [µg/mL] | MIC (Klebsiella aerogenes) [µg/mL] | MIC (Klebsiella pneumoniae) [µg/mL] | MIC (Staphylococcus aureus [2]) [µg/mL] | MIC (Escherichia coli) [µg/mL] | MIC (Staphylococcus aureus [3]) [µg/mL] | MIC (Enterococcus faecium) [µg/mL] | MIC (Pseudomonas aeruginosa) [µg/mL] | Activity (HepG2) [%] |
| --- | --- | --- | --- | --- | --- | --- | --- | --- | --- | --- |
| CCCC[P+](CCCC)(CCCC)CCCCCCOCc1ccc(N(c2ccccc2)c2ccccc2)cc1.[Cl-] | 0.5 | 16 | 16 | 16 | 0.5 | 16 | 1 | 1 | 32 |  |
| CCCCCC[P+](CCCCCC)(CCCCCC)CCCCCCCCCCOCc1ccc(N(c2ccccc2)c2ccccc2)cc1.[Br-] | 2 | 16 | > 64 | 32 | 1 | 32 | 2 | 8 | 64 |  |
| CCCCCC[P+](CCCCCC)(CCCCCC)CCCCCCOCc1ccc(N(c2ccccc2)c2ccccc2)cc1.[Cl-] | 2 | > 64 | > 64 | > 64 | 2 | > 64 | 2 | 4 | 16 | 0.09 |
| CCCCCCCC[P+](CCCCCCCC)(CCCCCCCC)CCCCCCOCc1ccc(N(c2ccccc2)c2ccccc2)cc1.[Cl-] | 8 | > 64 | > 64 | > 64 | 8 | > 64 | 8 | 16 | > 64 |  |
| CCCCCC[P+](CCCCCC)(CCCCCC)CCCCCCOCc1ccc(N(c2ccccc2)c2ccccc2)cc1.[Br-] | 2 | 64 | > 64 | 64 | 2 | > 64 | 2 | 4 | 64 |  |
| CCCCCC[P+](CCCCCC)(CCCCCC)CCCCCCOCc1ccc(N(c2ccc(COCCCCCC[P+](CCCCCC)(CCCCCC)CCCCCC)cc2)c2ccc(COCCCCCC[P+](CCCCCC)(CCCCCC)CCCCCC)cc2)cc1.[Cl-].[Cl-].[Cl-] | 2 | 16 | 64 | 16 | 2 | 32 | 2 | 4 | > 64 | 4.28 |
| CCCCCC[P+](CCCCCC)(CCCCCC)CCCCCCOCc1ccc(N(c2ccccc2)c2ccc(COCCCCCC[P+](CCCCCC)(CCCCCC)CCCCCC)cc2)cc1.[Cl-].[Cl-] | 2 | 16 | > 64 | 16 | 2 | 32 | 2 | 2 | 64 | 4.16 |
